Reference: ChEMBL document CHEMBL1926569, “Novel (E)-1-(4-methyl-2-(alkylamino)thiazol-5-yl)-3-arylprop-2-en-1-ones as potent antimicrobial agents” (2011)

What was measured:
[1] = test system: Aspergillus ochraceus; assay: Antifungal activity against Aspergillus ochraceus after 72 hrs by serial dilution technique
[2] = test system: Penicillium ochrochloron; assay: Antifungal activity against Penicillium ochrochloron ATCC 9112 after 72 hrs by serial dilution technique; format: functional; conditions: ATCC 9112, 72 h
Procedure, shortened: (§1)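 Modified microdilution in 96-well plates. Fungi were kept on malt agar at 4 °C. Spores were washed off in sterile 0.85% saline with 0.1% Tween 80. Compounds were dissolved at 1 mg/ml in 5% DMSO with 0.1% Tween 80 and added to malt broth with inoculum. Plates were shaken at 160 rpm for 72 h at 28 °C. Duplicate, repeated three times.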

[3] = test system: Candida albicans; assay: Antifungal activity against Candida albicans isolated from human incubated for 72 hrs followed by serial sub-cultivation for 72 hrs by serial dilution technique; format: functional
Procedure, shortened: (§2)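 MFC: material from 72 h malt broth microdilution wells was serially sub-cultured into fresh broth plates and incubated a further 72 h at 28 °C. Fungicidal concentration is taken from growth after sub-culture. Duplicate, repeated three times.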

[4] = test system: Escherichia coli; assay: Antibacterial activity against Escherichia coli ATCC 35210 incubated for 24 hrs followed by serial sub-cultivation for 24 hrs by microdilution; format: functional; conditions: ATCC 35210, 24 h
Procedure, shortened: (§3)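 MBC: after the 24 h LB broth microdilution (1.0 × 10⁴ CFU per well, 160 rpm), wells were serially sub-cultured into fresh broth plates and incubated a further 24 h. MBC is the lowest concentration with no visible growth, taken as 99.5% killing of the original inoculum. Duplicate, repeated three times.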

[5] = test system: Listeria monocytogenes; assay: Antibacterial activity against Listeria monocytogenes NCTC 7973 incubated for 24 hrs followed by serial sub-cultivation for 24 hrs by microdilution; format: functional; conditions: NCTC 7973, 24 h
Procedure, shortened: as §3

[6] = test system: Trichoderma viride; assay: Antifungal activity against Trichoderma viride IAM 5061 after 72 hrs by serial dilution technique; format: functional; conditions: IAM 5061, 72 h
Procedure, shortened: as §1

[7] = test system: Micrococcus flavus; assay: Antibacterial activity against Micrococcus flavus ATCC 10240 incubated for 24 hrs followed by serial sub-cultivation for 24 hrs by microdilution; format: functional; conditions: ATCC 10240, 24 h
Procedure, shortened: as §3

[8] = test system: Penicillium ochrochloron; assay: Antifungal activity against Penicillium ochrochloron ATCC 9112 incubated for 72 hrs followed by serial sub-cultivation for 72 hrs by serial dilution technique; format: functional; conditions: ATCC 9112, 72 h
Procedure, shortened: as §2

[9] = test system: Trichoderma viride; assay: Ratio of bifonazole to compound for Trichoderma viride IAM 5061; format: functional
[10] = test system: Aspergillus niger; assay: Ratio of bifonazole to compound for Aspergillus niger ATCC 6275; format: functional
[11] = test system: Aspergillus ochraceus; assay: Ratio of ketoconazole to compound for Aspergillus ochraceus ATCC 12066; format: functional
[12] = test system: Aspergillus flavus; assay: Antifungal activity against Aspergillus flavus ATCC 9643 after 72 hrs by serial dilution technique; format: functional; conditions: ATCC 9643, 72 h
Procedure, shortened: as §1

[13] = test system: Pseudomonas aeruginosa; assay: Antibacterial activity against Pseudomonas aeruginosa ATCC 27853 incubated for 24 hrs followed by serial sub-cultivation for 24 hrs by microdilution; format: functional; conditions: ATCC 27853, 24 h
Procedure, shortened: as §3

[14] = test system: Talaromyces funiculosus; assay: Antifungal activity against Penicillium funiculosum ATCC 36839 incubated for 72 hrs followed by serial sub-cultivation for 72 hrs by serial dilution technique; format: functional; conditions: ATCC 36839, 72 h
Procedure, shortened: as §2

[15] = test system: Talaromyces funiculosus; assay: Antifungal activity against Penicillium funiculosum ATCC 36839 after 72 hrs by serial dilution technique; format: functional; conditions: ATCC 36839, 72 h
Procedure, shortened: as §1

[16] = test system: Micrococcus flavus; assay: Antibacterial activity against Micrococcus flavus ATCC 10240 after 24 hrs by microdilution method; format: functional; conditions: ATCC 10240, 24 h
Procedure, shortened: (§4)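 Broth microdilution in 96-well plates. Bacterial suspensions were adjusted in sterile saline to 1.0 × 10⁵ CFU/ml, prepared daily and kept at 4 °C. Compound was added to LB broth with 1.0 × 10⁴ CFU per well and shaken at 160 rpm for 24 h at […] (so in the source). MIC is the lowest concentration with no visible growth under a binocular microscope. OD655 was also read. Duplicate, repeated three times.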

[17] = test system: Aspergillus ochraceus; assay: Antifungal activity against Aspergillus ochraceus ATCC 12066 incubated for 72 hrs followed by serial sub-cultivation for 72 hrs by serial dilution technique; format: functional; conditions: ATCC 12066, 72 h
Procedure, shortened: as §2

[18] = test system: Salmonella typhimurium; assay: Antibacterial activity against Salmonella Typhimurium ATCC 13311 incubated for 24 hrs followed by serial sub-cultivation for 24 hrs by microdilution; format: functional, Salmonella enterica subsp. enterica serovar Typhimurium; conditions: Salmonella enterica, ATCC 13311, 24 h
Procedure, shortened: as §3

[19] = test system: Staphylococcus aureus; assay: Antibacterial activity against Staphylococcus aureus ATCC 6538 after 24 hrs by microdilution method; format: functional; conditions: ATCC 6538, 24 h
Procedure, shortened: as §4

[20] = test system: Enterococcus faecalis; assay: Antibacterial activity against Enterococcus faecalis isolated from human after 24 hrs by microdilution method; format: functional
Procedure, shortened: as §4

[21] = test system: Aspergillus niger; assay: Antifungal activity against Aspergillus niger ATCC 6275 after 72 hrs by serial dilution technique; format: functional; conditions: ATCC 6275, 72 h
Procedure, shortened: as §1

[22] = test system: Talaromyces funiculosus; assay: Ratio of bifonazole to compound for Penicillium funiculosum ATCC 36839; format: functional
[23] = test system: Aspergillus niger; assay: Antifungal activity against Aspergillus niger ATCC 6275 incubated for 72 hrs followed by serial sub-cultivation for 72 hrs by serial dilution technique; format: functional; conditions: ATCC 6275, 72 h
Procedure, shortened: as §2

[24] = test system: Aspergillus fumigatus; assay: Antifungal activity against Aspergillus fumigatus isolated from human incubated for 72 hrs followed by serial sub-cultivation for 72 hrs by serial dilution technique; format: functional
Procedure, shortened: as §2

[25] = test system: Salmonella typhimurium; assay: Antibacterial activity against Salmonella Typhimurium ATCC 13311 after 24 hrs by microdilution method; format: functional, Salmonella enterica subsp. enterica serovar Typhimurium; conditions: Salmonella enterica, ATCC 13311, 24 h
Procedure, shortened: as §4

[26] = test system: Listeria monocytogenes; assay: Antibacterial activity against Listeria monocytogenes NCTC 7973 after 24 hrs by microdilution method; format: functional; conditions: NCTC 7973, 24 h
Procedure, shortened: as §4

[27] = test system: Enterococcus faecalis; assay: Antibacterial activity against Enterococcus faecalis isolated from human incubated for 24 hrs followed by serial sub-cultivation for 24 hrs by microdilution; format: functional
Procedure, shortened: as §3

[28] = test system: Bacillus cereus; assay: Antibacterial activity against clinical isolate of Bacillus cereus after 24 hrs by microdilution method; format: functional
Procedure, shortened: as §4

[29] = test system: Aspergillus ochraceus; assay: Ratio of bifonazole to compound for Aspergillus ochraceus ATCC 12066; format: functional
[30] = test system: Aspergillus flavus; assay: Antifungal activity against Aspergillus flavus ATCC 9643 incubated for 72 hrs followed by serial sub-cultivation for 72 hrs by serial dilution technique; format: functional; conditions: ATCC 9643, 72 h
Procedure, shortened: as §2

[31] = test system: Escherichia coli; assay: Antibacterial activity against Escherichia coli ATCC 35210 after 24 hrs by microdilution method; format: functional; conditions: ATCC 35210, 24 h
Procedure, shortened: as §4

[32] = test system: Penicillium ochrochloron; assay: Ratio of ketoconazole to compound for Penicillium ochrochloron ATCC 9112; format: functional
[33] = test system: Pseudomonas aeruginosa; assay: Ratio of ampicillin MIC to compound MIC for Pseudomonas aeruginosa ATCC 27853; format: functional
[34] = test system: Candida albicans; assay: Ratio of bifonazole to compound for Candida albicans isolated from human; format: functional
[35] = test system: Pseudomonas aeruginosa; assay: Antibacterial activity against Pseudomonas aeruginosa ATCC 27853 after 24 hrs by microdilution method; format: functional; conditions: ATCC 27853, 24 h
Procedure, shortened: as §4

[36] = test system: Penicillium ochrochloron; assay: Ratio of bifonazole to compound for Penicillium ochrochloron ATCC 9112; format: functional
[37] = test system: Trichoderma viride; assay: Antifungal activity against Trichoderma viride IAM 5061 incubated for 72 hrs followed by serial sub-cultivation for 72 hrs by serial dilution technique; format: functional; conditions: IAM 5061, 72 h
Procedure, shortened: as §2

[38] = test system: Candida albicans; assay: Antifungal activity against Candida albicans isolated from human after 72 hrs by serial dilution technique; format: functional
Procedure, shortened: as §1

[39] = test system: Candida albicans; assay: Ratio of ketoconazole to compound for Candida albicans isolated from human; format: functional
[40] = test system: Aspergillus fumigatus; assay: Ratio of ketoconazole to compound for Aspergillus fumigatus isolated from human; format: functional
[41] = test system: Aspergillus ochraceus; assay: Antifungal activity against Aspergillus ochraceus ATCC 12066 after 72 hrs by serial dilution technique; format: functional; conditions: ATCC 12066, 72 h
Procedure, shortened: as §1

[42] = test system: Staphylococcus aureus; assay: Antibacterial activity against Staphylococcus aureus ATCC 6538 incubated for 24 hrs followed by serial sub-cultivation for 24 hrs by microdilution method; format: functional; conditions: ATCC 6538, 24 h
Procedure, shortened: as §3

[43] = test system: Bacillus cereus; assay: Antibacterial activity against clinical isolate of Bacillus cereus incubated for 24 hrs followed by serial sub-cultivation for 24 hrs by microdilution; format: functional
Procedure, shortened: as §3

CNc1nc(C)c(C(=O)/C=C/c2cccc(Cl)c2Cl)s1
91.7 µM: MBC [5] | MBC [7] | MBC [13] | MIC [26] | MBC [42]
45.9 µM: MIC [28] | MIC [31] | MIC [38]
30.6 µM: MIC [1] | MIC [2] | MIC [6] | MIC [12] | MIC [15] | MIC [16] | MIC [21] | MIC [41]
10: Ratio [9] | Ratio [10] | Ratio [11] | Ratio [22] | Ratio [29] | Ratio [32] | Ratio [33] | Ratio [34] | Ratio [36] | Ratio [39] | Ratio [40]
76.5 µM: MBC [18] | MIC [20] | MBC [27] | MFC [30]
61.2 µM: MFC [3] | MBC [4] | MFC [8] | MFC [14] | MFC [17] | MIC [19] | MFC [23] | MFC [24] | MIC [25] | MIC [35] | MFC [37] | MBC [43]
